According to ChEMBL document CHEMBL1145845, “Acetogenins as selective inhibitors of the human ovarian 1A9 tumor cell line” (2003):
≈ marks a conversion by molar mass, not a printed value. Calls of active or inactive are those of the source.

What was measured:
1A9 [1] = assay: Effective dose required for inhibitory activity against 1A9 human tumor cell line.; type: functional; settings: read-out: ED50 (the source's name)
In short: (§1)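 Human tumor lines were grown in RPMI-1640 with 25 mM HEPES, 0.25% sodium bicarbonate, 10% FBS and 100 µg/mL kanamycin. KB-VIN is a vincristine-resistant KB subline, and PTX10 is a 1A9 subline with mutated β-tubulin. Trypsinized cells (1500–7500/well) got compound from DMSO stock for 3 days continuous. Cells were fixed with cold 50% TCA, stained with 0.4% SRB, and read at 562 nm. ED50 is the 50% growth-reduction concentration; not active means ≤5% inhibition at the top concentration.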

A549 [2] = assay: Effective dose required for inhibitory activity against A549 human tumor cell line.; type: functional; settings: read-out: ED50 (the source's name); in short: as §1
CAKI-1 [3] = assay: Effective dose required for inhibitory activity against CAK1 human tumor cell line; type: functional; settings: read-out: ED50 (the source's name); in short: as §1
HOS [4] = assay: Effective dose required for inhibitory activity against HOS human tumor cell line.; type: functional; settings: read-out: ED50 (the source's name); in short: as §1
HCT-8 = assay: Effective dose required for inhibitory activity against HCT-8 human tumor cell line.; type: functional; settings: read-out: ED50 (the source's name); in short: as §1
KB [5] = assay: Effective dose required for inhibitory activity against KB human tumor cell line.; type: functional; settings: read-out: ED50 (the source's name); in short: as §1
KB [6] = assay: Effective dose required for inhibitory activity against KB-VIN human tumor cell line.; type: functional; settings: read-out: ED50 (the source's name); in short: as §1
MCF7 [7] = assay: Percent inhibition against MCF-7 human tumor cell line at <5 ug/mL; type: functional
PC-3 [8] = assay: Effective dose required for inhibitory activity against PC-3 human tumor cell line.; type: functional; settings: read-out: ED50 (the source's name); in short: as §1
1A9/ptx-10 [9] = assay: Effective dose required for inhibitory activity against PTX10 human tumor cell line; type: functional; settings: read-out: ED50 (the source's name); in short: as §1
SK-MEL-2 [10] = assay: Effective dose required for inhibitory activity against SK-MEL-2 human tumor cell line.; type: functional; settings: read-out: ED50 (the source's name); in short: as §1
A549 [11] = assay: Effective dose required for inhibitory activity against A549 human tumor cell line; Not active; type: functional, cell-based; in short: as §1
HOS [12] = assay: Effective dose required for inhibitory activity against HOS human tumor cell line; Not active; type: functional, cell-based; in short: as §1
MCF7 [13] = assay: Effective dose required for inhibitory activity against MCF-7 human tumor cell line.; type: functional; settings: read-out: ED50 (the source's name); in short: as §1
1A9/ptx-10 [14] = assay: Percent inhibition against PTX10 human tumor cell line at >10 ug/mL; type: functional
1A9 [15] = assay: Percent inhibition against 1A9 human tumor cell line at 0.10 ug/mL; type: functional
In short: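 Human ovarian 1A9 cells grown in RPMI-1640 with 25 mM HEPES, 0.25% sodium bicarbonate, 10% FBS and 100 µg/mL kanamycin. Freshly trypsinized cells seeded at 1500–7500/well; compound added from DMSO-diluted stock; 3-day continuous exposure. Cells fixed with cold 50% TCA, stained with 0.4% SRB, dye solubilized, A562 read. Percent growth inhibition given where <50% at highest concentration.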

CAKI-1 [16] = assay: Effective dose required for inhibitory activity against CAK1 human tumor cell line; Not active; type: functional, cell-based; in short: as §1
SK-MEL-2 [17] = assay: Effective dose required for inhibitory activity against SK-MEL-2 human tumor cell line; Not active; type: functional, cell-based; in short: as §1
1A9 [18] = assay: Percent inhibition against 1A9 human tumor cell line at <0.00008 ug/mL; type: functional
PC-3 [19] = assay: Effective dose required for inhibitory activity against PC-3 human tumor cell line; Not active; type: functional, cell-based; in short: as §1
1A9 [20] = assay: Percent inhibition against 1A9 human tumor cell line at >10 ug/mL; type: functional

Compound | EC50 (1A9 [1]) | EC50 (A549 [2]) | EC50 (CAKI-1 [3]) | EC50 (HOS [4]) | EC50 (HCT-8) | EC50 (KB [5]) | EC50 (KB [6]) | Inhibition (MCF7 [7]) | EC50 (PC-3 [8]) | EC50 (1A9/ptx-10 [9]) | EC50 (SK-MEL-2 [10]) | EC50 (MCF7 [13]) | Inhibition (1A9/ptx-10 [14]) | NA (CAKI-1 [16]) | NA (SK-MEL-2 [17]) | other results
CCCCCCCCCCCC[C@@H](O)[C@H]1CC[C@H]([C@H](O)CCCCC(O)CCCCCCCC2=C[C@H](C)OC2=O)O1 (stereo partly drawn) | 0.1 µg/mL (≈ 0.172 µM) | 9.8 µg/mL (≈ 16.9 µM) | 13.9 µg/mL (≈ 23.9 µM) | 9.8 µg/mL (≈ 16.9 µM) | 10.8 µg/mL (≈ 18.6 µM) | 7.6 µg/mL (≈ 13.1 µM) | 12.5 µg/mL (≈ 21.5 µM) | 55% | 8.1 µg/mL (≈ 13.9 µM) | 5 µg/mL (≈ 8.61 µM) | 14.2 µg/mL (≈ 24.4 µM) |  |  |  |  | 
CCCCCCCCCCCC[C@@H](O)[C@H]1CC[C@H]([C@H](O)CCCC[C@H](O)CCCCC[C@@H](O)CC2=CC(C)OC2=O)O1 (stereo partly drawn) [ANNONACIN] | 0.07 µg/mL (≈ 0.117 µM) | 7.8 µg/mL (≈ 13.1 µM) | 9.8 µg/mL (≈ 16.4 µM) | 8.2 µg/mL (≈ 13.7 µM) | 7.9 µg/mL (≈ 13.2 µM) | 7.5 µg/mL (≈ 12.6 µM) | 10.3 µg/mL (≈ 17.3 µM) | 62% | 8.2 µg/mL (≈ 13.7 µM) | 6 µg/mL (≈ 10.1 µM) | 13.8 µg/mL (≈ 23.1 µM) |  |  |  |  | 
CCCCCCCCCCCC[C@@H](O)[C@H]1CC[C@H]([C@H](O)CCCCCC(O)CCCC[C@@H](O)CC2=C[C@H](C)OC2=O)O1 (stereo partly drawn) | 0.5 µg/mL (≈ 0.838 µM) | 12 µg/mL (≈ 20.1 µM) | 16.3 µg/mL (≈ 27.3 µM) | 13.1 µg/mL (≈ 21.9 µM) | 14.2 µg/mL (≈ 23.8 µM) | 11.8 µg/mL (≈ 19.8 µM) | 17 µg/mL (≈ 28.5 µM) | 57% | 7.8 µg/mL (≈ 13.1 µM) | 9.3 µg/mL (≈ 15.6 µM) | 13.1 µg/mL (≈ 21.9 µM) |  |  |  |  | 
CCCCCCCCCCCC[C@@H](O)[C@H]1CC[C@H]([C@H](O)CCCCCCCCCC[C@@H](O)CC2=C[C@H](C)OC2=O)O1 [MURISOLIN] | 0.96 µg/mL (≈ 1.65 µM) |  | > 20 µg/mL |  | > 20 µg/mL | > 20 µg/mL | > 20 µg/mL |  | > 20 µg/mL |  | > 20 µg/mL | > 20 µg/mL | 21% |  |  | NA (A549 [11]): inactive; NA (HOS [12]): inactive
CCCCCCCCC[C@H](O)[C@@H]1CC[C@H]([C@H]2CC[C@@H](CCCCCCCCCC[C@H](O)CC3=C[C@H](C)OC3=O)O2)O1 |  | > 20 µg/mL |  | > 20 µg/mL | > 20 µg/mL | > 20 µg/mL | > 20 µg/mL |  | > 20 µg/mL |  |  | > 20 µg/mL | 23% | inactive | inactive | inhibition at 0.1 µg/mL (1A9 [15]): 47%
CCCCCCCCCC[C@@H](O)[C@@H]1CC[C@@H]([C@@H]2CC[C@@H]([C@H](O)CCCCCCCCCC(O)CC3=CC(C)OC3=O)O2)O1 (stereo partly drawn) [BULLATACIN] |  | 13.3 µg/mL (≈ 21.8 µM) | 16.8 µg/mL (≈ 27.6 µM) | 11.9 µg/mL (≈ 19.5 µM) | 14.9 µg/mL (≈ 24.5 µM) | 10 µg/mL (≈ 16.4 µM) | 16.1 µg/mL (≈ 26.4 µM) |  | 14.3 µg/mL (≈ 23.5 µM) | 8 µg/mL (≈ 13.1 µM) | 17.1 µg/mL (≈ 28.1 µM) | 8.4 µg/mL (≈ 13.8 µM) |  |  |  | Inhibition (1A9 [18]): 55%
CCCCCCCCCCCC[C@@H](O)[C@H]1CC[C@H]([C@H](O)CCCCCCCCCCCCC2=C[C@H](C)OC2=O)O1 [REL-SOLAMIN] | 7.8 µg/mL (≈ 13.8 µM) | > 20 µg/mL |  | > 20 µg/mL | > 20 µg/mL | > 20 µg/mL | > 20 µg/mL |  |  |  |  | > 20 µg/mL | 18% | inactive | inactive | NA (PC-3 [19]): inactive
CCCCC/C=C\CCC(O)C(O)CCCC[C@@H](O)[C@@H]1CC[C@@H](CCCCCCCCCCCCC2=C[C@H](C)OC2=O)O1 (stereo partly drawn) |  |  |  |  | > 20 µg/mL | > 20 µg/mL | > 20 µg/mL |  | > 20 µg/mL |  |  | > 20 µg/mL | 13% | inactive | inactive | Inhibition (1A9 [20]): 39%; NA (A549 [11]): inactive; NA (HOS [12]): inactive
